Shown are actives, neighbours in structure and some others; about 3.7% of the full set was active somewhere.
Kir21 inh – blocks the mouse Kir2.1 inward-rectifier potassium channel | P35561 | B-score at 10 µM | HEK293-Kir2.1, FluxOR thallium flux fluorescence; stronger effect = lower value | hit rate 0.85% among 310,000 | AID 1672;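 active = fluorescence ratio B-score at or below minus 3 SD of library scores, with starting-brightness B-score within 2 SD, cut at about -4.2 in these data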;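 also: channel flux triggered by added potassium and thallium sulfate stimulus; B-score of peak minus minimum fluorescence over baseline after thallium stimulus; more negative B-score means stronger Kir2.1 block with less thallium influx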
hERG protect – shields human hERG channel from block by proarrhythmic agents; CHO-hERG, FluxOR thallium flux, dofetilide IC70 present; hit rate 0.51% among 310,000; activation (rescue from dofetilide block), less the hit threshold, % at 10 µM;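 active = activation above the mean of controls blocked by dofetilide plus 5 SD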;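 also: thallium influx through hERG after potassium depolarization seen as dye fluorescence rise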
KCNK3 inh – human KCNK3 channel inhibition, primary screen; AID 602410; hit rate 0.84% among 340,000; O14649; CHO-KCNK3 thallium flux, FluxOR fluorescence; stronger effect = lower value; B-score at 10 µM;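 active = B-score under library mean minus 4 SD, starting fluorescence ratio at most library mean plus 5 SD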;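 also: more negative B-score means stronger inhibition of thallium flux through KCNK3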
KCNQ1 act – human KCNQ1 channel potentiation or activation | P51787 | CHO-K1 KCNQ1, thallium flux FluxOR fluorescence; stronger effect = higher value | B-score at 10 µM | hit rate 0.35% among 310,000;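 active = fluorescence ratio B-score, a plate-corrected score, at least three library SD, with initial intensity B-score within 5 SD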
Target sequence (P51787 whole entry, looked up): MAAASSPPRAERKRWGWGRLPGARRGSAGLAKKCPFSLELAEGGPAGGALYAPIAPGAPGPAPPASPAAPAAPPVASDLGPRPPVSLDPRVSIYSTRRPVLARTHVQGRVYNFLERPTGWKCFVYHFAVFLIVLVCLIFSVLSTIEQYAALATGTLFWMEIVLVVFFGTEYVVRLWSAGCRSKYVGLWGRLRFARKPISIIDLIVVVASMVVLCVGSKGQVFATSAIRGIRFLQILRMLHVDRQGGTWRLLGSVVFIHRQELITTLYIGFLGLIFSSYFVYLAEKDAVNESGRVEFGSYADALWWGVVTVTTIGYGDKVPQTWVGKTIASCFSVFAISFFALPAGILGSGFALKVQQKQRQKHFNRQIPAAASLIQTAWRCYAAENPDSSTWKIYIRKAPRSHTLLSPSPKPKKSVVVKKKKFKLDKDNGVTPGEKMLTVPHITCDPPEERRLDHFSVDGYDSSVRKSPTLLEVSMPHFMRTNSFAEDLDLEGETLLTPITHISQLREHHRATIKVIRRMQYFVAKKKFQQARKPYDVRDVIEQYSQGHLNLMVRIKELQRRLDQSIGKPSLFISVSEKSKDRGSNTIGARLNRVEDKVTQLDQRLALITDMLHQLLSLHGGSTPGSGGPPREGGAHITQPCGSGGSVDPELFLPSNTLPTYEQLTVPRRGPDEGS
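Assay system: CHO-K1 cells stably expressing KCNQ1; Medium: assay buffer with matched DMSO; Also added: K+/Tl+ depolarizing stimulus; Dosing: single dose; Timing: dye 90 min, compound 20 min, room temperature; Measured by: kinetic FluxOR thallium fluorescence, 10-s 1-Hz baseline, 110-s post-stimulus read; Read-out: peak-minus-minimum fluorescence over initial fluorescence, negative-control normalized, B-scored.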
KCNQ1 block – blocks the human KCNQ1 potassium channel. P51787. CHO-K1 KCNQ1, FluxOR thallium flux fluorescence; stronger effect = higher value. B-score at 10 µM. hit rate 1.3% among 310,000;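 active = compounds whose thallium flux B-score, printed positive for inhibition, exceeds three library SD while starting fluorescence stays within three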;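 also: channel opened by potassium depolarization with thallium stimulus after 20 min compound exposure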
KCNK9 inh – blocks the human KCNK9 two-pore domain potassium channel; HEK293 KCNK9, FluxOR thallium flux fluorescence; stronger effect = lower value; B-score at 10 µM; hit rate 1.2% among 310,000;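 active = ratio B-score over 3 SD below the library mean, with starting fluorescence within 5 SD of its mean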;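 also: negative B-score means less thallium flux so channel inhibition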
Active calls of the source: *; i = inactive; . = no result shown.

SMILES	Kir21 inh	hERG protect	KCNK3 inh	KCNQ1 act	KCNQ1 block	KCNK9 inh
O=C(N/N=C/c1ccccn1)c1cc(Br)ccc1O	-0.35	0	i	10*	i	i
Cc1onc(-c2ccccc2)c1C(=O)NC(=S)Nc1sc2c(c1C#N)CCCC2	0.97	16*	i	8*	i	i
C=CCn1c(COc2ccccc2)nnc1SCc1ccc(C#N)cc1	-11*	-5	i	i	i	i
CS(=O)(=O)N(CC(=O)NCCSCc1ccco1)c1ccc(Cl)cc1	-1	-10	i	i	i	i
O=C(NC(=S)Nc1ccccn1)c1cc(-c2ccccc2)nc2ccccc12	1.6	4	i	8*	i	i
O=C1C(Cl)=C(NS(=O)(=O)c2ccc([N+](=O)[O-])cc2)C(=O)c2ccccc21	-0.64	-23	i	i	6*	i
O=C(Nc1cc(C(F)(F)F)ccc1Cl)C(Sc1ccccn1)c1ccccc1 (centres undefined)	1.2	3	i	i	i	-8.1*
O=C(N/N=C/c1ccccc1)c1[nH]c2ccc(Br)cc2c1-c1ccccc1	2.2	-7	i	i	i	i
COc1cccc(CNc2ccc(S(=O)(=O)N3CCCC3)cn2)c1	.	.	i	.	.	.
COc1cccc(-c2ccc(C#N)c(OC(=O)c3ccc(Cl)cc3)n2)c1	0.11	-2	i	i	i	i
Cc1ccc(NC(=O)/C(C#N)=C(\N)C(Cl)(Cl)Cl)nc1	-3.7	-18	i	i	i	i
O=c1c2[nH]cnc2n(-c2cccc(Br)c2)c(=O)n1Cc1ccccc1	2.3	-5	i	i	i	i
CCCCCCCCC1=NCCc2c1[nH]c1ccccc21	-7.8*	-23	i	i	8*	i
COc1ccc(C(=O)Nc2oc(-c3ccccc3)c(-c3ccccc3)c2C#N)cc1	-0.55	-16	i	i	7*	i
COc1ccc(C)cc1Nc1n[n+](-c2ccccc2)c(-c2cc(OC)c(OC)cc2Br)s1	-6*	-21	i	i	7*	i
c1cc2ccc3ccc(CN4CCOCC4)c4ccc(c1)c2c34	0.31	-8	i	i	i	i
NCC(c1ccc(Cl)cc1Cl)c1c[nH]c2ccccc12 (centres undefined)	-8.7*	-8	i	i	i	i
Cc1ccc(S(=O)(=O)N(C)C)cc1NC(=O)CN1CCN(Cc2ccccc2)CC1	-3.6	-8	i	i	i	i
CN(Cc1ccccc1)C(=S)NC(=O)c1cccs1	-1.2	-1	i	39*	i	i
CCc1ccc(S(=O)(=O)NCCc2cn3ccc(C)cc3n2)s1	-8.8*	-7	i	i	i	i
COc1ccc(-c2csc(N(CCCN(C)C)C(=O)c3ccccc3Cl)n2)cc1	-2.4	-4	i	11*	i	i
Cc1ccc(C(=O)N(CCc2ccccc2)Cc2ccccc2)cc1S(=O)(=O)N1CCOCC1	.	.	i	.	.	.
CCN(c1ccc(F)cc1)S(=O)(=O)c1cccc2nsnc12	-5.5*	-5	i	i	i	i
CC(C)(C)c1ccc(C(=O)NC(=S)Nc2nc3c(s2)CCCC3)cc1	-0.5	28*	i	33*	i	i
CN(C)S(=O)(=O)c1ccc(C(=O)Nc2ccc3nc(N4CCOCC4)sc3c2)cc1	.	.	i	.	.	.
SMILES	Kir21 inh	hERG protect	KCNK3 inh	KCNQ1 act	KCNQ1 block	KCNK9 inh
CC1CC1C(=O)OCC(=O)Nc1cc(S(=O)(=O)N2CCCCC2)ccc1Cl (centres undefined)	.	.	i	.	.	.
CCN(C[C@H]1N[C@@](CC)(C(=O)OC)[C@H]2C(=O)N(Cc3ccccc3)C(=O)[C@@H]12)S(=O)(=O)c1ccc(F)cc1	.	.	i	.	.	.
Cc1cccc(N2CCN(C(=O)COc3ccc4ccc(=O)oc4c3)CC2)c1C	-0.51	-9	i	i	i	i
Cc1cc(NC(=O)c2cc(-c3ccncc3)nc3ccccc23)ccc1Br	.	.	-13*	.	.	.
O=C(NC(=O)c1ccccc1Cl)C(=O)Nc1ccc(Cl)cc1	1.2	-4	i	i	i	i
CC(C)(C)SCCNS(=O)(=O)c1ccc(C#N)cc1	0.91	-7	i	i	i	i
CCNc1nc(-c2ccc(Cl)cc2)cs1	-0.18	-10	i	i	i	i
CSc1ccc(/C=N/n2c(Cc3ccc(Br)cc3)n[nH]c2=S)cc1	0.01	155*	i	i	i	i
CCN(CC(=O)NC1CCS(=O)(=O)C1)C(=O)c1ccc(OC)c([N+](=O)[O-])c1 (centres undefined)	.	.	i	.	.	.
O=C(c1cccc(OC2CCN(Cc3ccc(F)cc3Cl)CC2)c1)N1CCCC1	-4.7*	-7	i	i	i	i
O=C1CSC(c2cccc([N+](=O)[O-])c2)N1Cc1ccccc1 (centres undefined)	-4.5*	0	i	i	i	i
O=C(N/N=C/c1ccccc1C(=O)O)c1ccccc1Br	0.66	4.9*	i	i	i	i
O=C(NCCCN1CCCC1=O)c1ccc(Cl)c(S(=O)(=O)N2CCCCC2)c1	.	.	i	.	.	.
O=C(Nc1cccc(NC(=O)c2ccccc2[N+](=O)[O-])n1)c1ccccc1[N+](=O)[O-]	-2	-12	-9.5*	i	i	i
CCOc1ccc(S(=O)(=O)N2CN(c3cccc(C(C)=O)c3)c3nc4ccccc4nc32)cc1	.	.	i	.	.	.
OC(CNCCc1ccc(C(F)(F)F)cc1)COc1cccc2ccccc12 (centres undefined)	-8*	5.3*	i	i	i	i
CN(C(=O)c1ccc(N2CCCCC2)c([N+](=O)[O-])c1)C1(C)CCS(=O)(=O)C1 (centres undefined)	-0.05	-8	i	i	i	i
N#C/C(=C/c1ccc(N2CCOCC2)o1)c1nc2ccccc2[nH]1	.	.	i	.	.	.
COc1ccc(-c2nnc(SCC(=O)Nc3c(Cl)cc(Cl)cc3C(=O)O)o2)cc1	.	.	i	.	.	.
O=C(COC(=O)COc1ccccc1Cl)Nc1ccccc1OC(F)F	1.1	4.9*	i	i	i	i
O=[N+]([O-])c1ccc(N2CCOCC2)cc1SCc1ccco1	-1.2	-2	i	i	i	i
O=C(CSc1nnc2ccccn12)Nc1ccc(S(=O)(=O)N2CCOCC2)cc1	0.59	1	i	i	i	i
CC(C)(O)C(=O)NNC(=S)Nc1cccc(C(F)(F)F)c1	1.5	-2	i	i	7*	i
